Screens from PubChem.
PAX8 reporter = lowers PAX8-driven luciferase in RMG-I cells. RMG-I TPO-luciferase reporter, SteadyGlo, 24 h. inhibition, % at 12.6 µM. 360,000 tested, 1.2% active. AID 652154;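 active = mean replicate inhibition at least 60% with every replicate also reaching 60%; inconclusive = only one of the two criteria is met; inactive = mean below 60% and not all replicates reaching 60%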;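 also: luciferase light reporting Pax8 driven TPO promoter activity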
INS-1E GSIS act = GLuc luminescence reporter in INS-1E cells, primary screen for activators of glucose-dependent secretion of insulin. INS-1E GLuc reporter insulin secretion, 2-3 h. activation, % at 16.6 µM. 370,000 tested, 0.61% active. AID 743287;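 active = lowest replicate activation of at least 40%, so every replicate reaches that level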
EWS-Fli block = blocks EWS/Fli oncoprotein-driven transcription; A673 NR0B1-luciferase reporter, viability-normalised; inhibition, % at 12.6 µM; 350,000 tested, 0.67% active;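 active = mean inhibition of at least 50% after viability correction, with every replicate also passing that limit; inconclusive = mean reaches 50% but only one of two replicates passes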;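 also: firefly luciferase signal divided by Alamar Blue viability fluorescence both relative to DMSO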
Xi reactivation = reactivates the inactive X chromosome in mouse fibroblasts; 360,000 tested, 0.055% active; activation, % at 7.58 µM; XiGFP mouse fibroblasts, % GFP-positive cells imaging, 3 d; cells co-treated with 5-aza-dC sensitizer; scaled so ellipticine positive control = 100%; AID 743238;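 active = mean normalized replicate activation at least 10% and every replicate at or above 10%; inconclusive = only one of the two criteria met; inactive = mean below 10% and not all replicates reach 10%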
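System: SV40-immortalized XiGFP fibroblast cells, line 68-5-11 / Incubation: 3-day compound exposure, then 15 min fixation at room temperature / Compound: single concentration per compound, delivered by pin transfer / Buffer or medium: DMEM plus 5-aza-dC sensitizer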
AF4-AF9 inh = blocks AF4 peptide binding to human AF9; 350,000 tested, 0.47% active; inhibition, % at 10 µM; P42568; AlphaScreen, biotin-AF4 peptide binding to FLAG-AF9;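 active = every replicate reaching a set inhibition limit, whatever the replicate mean, cut at about 25% in these data; inconclusive = mean inhibition reaches that limit but some replicates miss it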
Target sequence (P42568 whole entry, looked up): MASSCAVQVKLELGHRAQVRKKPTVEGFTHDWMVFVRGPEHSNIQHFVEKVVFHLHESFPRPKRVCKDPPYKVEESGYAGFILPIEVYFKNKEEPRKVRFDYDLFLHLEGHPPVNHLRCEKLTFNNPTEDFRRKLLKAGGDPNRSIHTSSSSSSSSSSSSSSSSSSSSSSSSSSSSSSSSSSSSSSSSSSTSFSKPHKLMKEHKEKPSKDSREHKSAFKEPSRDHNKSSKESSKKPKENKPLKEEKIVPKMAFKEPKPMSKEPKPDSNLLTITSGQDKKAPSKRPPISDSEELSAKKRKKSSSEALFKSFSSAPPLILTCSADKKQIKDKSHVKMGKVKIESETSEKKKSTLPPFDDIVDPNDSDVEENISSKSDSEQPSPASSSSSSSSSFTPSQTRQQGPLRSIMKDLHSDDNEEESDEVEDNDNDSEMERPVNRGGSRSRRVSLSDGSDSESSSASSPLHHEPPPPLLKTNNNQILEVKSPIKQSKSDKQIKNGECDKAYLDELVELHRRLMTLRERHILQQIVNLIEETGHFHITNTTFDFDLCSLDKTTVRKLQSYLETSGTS
PGC1a acetyl inh = PGC1a acetylation modulation, inhibitor mode | 350,000 tested, 0.17% active | inhibition, % at 15.6 µM | U2OS PGC1a acetylation, AlphaScreen anti-acetyl-lysine; with virally co-expressed GCN5 acetyltransferase | AID 651687;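 active = every replicate shows inhibition of at least 40%; inconclusive = mean inhibition at least 40% but some replicate below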
A number is an active result; – = inactive; ? = inconclusive; · = no result given. Only some compounds are listed: those with a hit (about 2.1% of all), similar ones and a draw of the others.

SMILES	PAX8 reporter	INS-1E GSIS act	EWS-Fli block	Xi reactivation	AF4-AF9 inh	PGC1a acetyl inh
COc1ccc(Cc2nc(-c3ccc(-n4cccc4)cc3)no2)cc1OC	–	56	–	–	–	–
Cc1ccc(OCC(O)CN2CCN(c3ccccn3)CC2)c(C)c1 (centres undefined)	–	–	–	–	–	–
N#CC(C#N)=C(Nc1ccc(F)cc1)SCc1cccc(F)c1	77	–	·	–	·	·
Cc1ccc(-c2csc3ncnc(N4CCc5ccccc5C4)c23)cc1	–	–	·	–	·	–
O=C(NC(=S)Nc1ccccc1N1CCCCC1)c1cccs1	–	–	·	–	·	·
Nc1cc2sc(-c3ccc(C(=O)O)cc3)nc2cc1Cl	–	–	–	–	–	·
C[C@@H]1CN([C@@H](C)CO)S(=O)(=O)c2ccc(-c3ccccc3F)cc2O[C@H]1CN(C)Cc1ccncc1	·	–	–	–	–	–
CCC(CC)NC(=O)CN1CCN(S(=O)(=O)c2cccs2)CC1	·	46.7	–	–	–	–
Cc1ccc(-n2cc(CNCCc3ncc(C)[nH]3)c(-c3ccc(F)cc3)n2)cc1	–	–	–	–	28	–
COc1ccc(S(=O)(=O)N2CCc3ccccc3C2)cc1C(=O)O	–	–	–	–	–	–
COc1ccc(C(=Cc2ccccc2)C(=O)O)cc1	–	·	–	–	–	–
CCCCC#Cc1ccccc1COC[B-](F)(F)F	–	73	–	–	–	·
COC(=O)c1ccc(Oc2ccc(C(F)(F)F)cn2)cc1	–	56	–	–	–	·
CCOC(=O)C1C(=O)C=C(c2cccs2)CC1c1ccccc1C (centres undefined)	–	49	·	–	·	·
CO[C@@H]1CN(C)C(=O)c2ccc(NC(=O)c3cccc(F)c3)cc2OC[C@@H](C)N(CC2CC2)C[C@H]1C	·	–	–	–	–	–
COc1ccc(S(=O)(=O)N2CCc3ccccc3C2)cc1OC	·	63	–	·	–	–
C[C@@H]1CN([C@H](C)CO)C(=O)c2cc(C#CCN(C)C)cnc2O[C@H]1CN(C)Cc1cccc(C(=O)O)c1	–	–	–	–	–	–
O=C(O)c1ccc2nc(-c3ccccc3)sc2c1	73.9	–	–	–	·	–
c1ccc(N2CCN(c3ccccc3)C2c2ccncc2)cc1	·	–	–	·	–	91
CC1(C)CC(CC(=O)Nc2nccs2)(c2ccccc2)CCO1 (centres undefined)	69	–	–	–	–	·
C[C@H]1CN([C@@H](C)CO)S(=O)(=O)c2ccc(C#Cc3ccccc3)cc2O[C@H]1CN(C)C(=O)Nc1ccc2c(c1)OCO2	–	–	–	–	–	–
CC(C)(C)C1CCc2c(sc(NC(=O)c3cccs3)c2C(N)=O)C1 (centres undefined)	·	44.7	·	·	·	–
Cc1onc(-c2ccccc2Cl)c1C(=O)Nc1cccc2cccnc12	·	–	·	·	·	–
O=C(Nc1ccc2c(c1)OCO2)N[C@@H]1CC[C@H](CCNC(=O)C2CCC2)O[C@@H]1CO	–	–	–	–	–	–
C=C(C(=O)c1ccccc1)C(C)CC(=O)c1ccccc1 (centres undefined)	62	–	·	–	·	·
SMILES	PAX8 reporter	INS-1E GSIS act	EWS-Fli block	Xi reactivation	AF4-AF9 inh	PGC1a acetyl inh
N#C/C(=C\c1ccco1)C(=O)Nc1ccc(S(N)(=O)=O)cc1	–	–	–	–	–	·
COc1cc2c(c(OC)c1OC)-c1ccc(SC)c(=O)cc1C(NC(=O)C(F)(F)F)CC2 (centres undefined)	87	–	–	–	–	–
Cc1ccc(S(=O)(=O)N(C)C[C@@H]2OCCCC[C@H](C)Oc3ccc(NS(=O)(=O)c4ccc(F)cc4)cc3C(=O)N([C@@H](C)CO)C[C@@H]2C)cc1	–	–	–	–	–	–
O=C(Cc1ccc2c(c1)OCCO2)N1CCN(S(=O)(=O)c2cccc(Cl)c2Cl)CC1	–	–	–	–	30	–
O=C(Cc1cccnc1)N1CC(=O)N2[C@H](CO)[C@@H](c3ccc(C#CC4CC4)cc3)[C@H]2C1	–	–	–	–	–	–
COc1cc(/C=N/Nc2nc(Nc3ccc(C)cc3)nc(-n3nc(C)cc3C)n2)cc(OC)c1OC	89	·	·	·	·	–
COc1ccc(S(=O)(=O)N(C)C[C@H]2Oc3ccc(NC(=O)c4ccncc4)cc3C(=O)N([C@@H](C)CO)C[C@@H]2C)cc1	·	–	–	–	–	–
O=[N+]([O-])c1ccc(N2CCN(Cc3ccccc3)CC2)c2c1no[n+]2[O-]	99	–	–	–	–	–
COc1ccc([C@@]23Oc4cc(OC)cc(OC)c4[C@]2(O)[C@H](O)[C@H](C(=O)N(C)C)[C@H]3c2ccccc2)cc1	86.8	–	–	–	–	·
COc1ccc2c3c(n(C)c2c1)[C@@H](CO)N(C(=O)c1ccncc1)CC31CN(CC2CC2)C1	–	–	–	–	–	–
C[C@@H]1CN([C@H](C)CO)C(=O)c2cc(Br)cnc2O[C@@H]1CN(C)C(=O)c1ccc(F)cc1	–	–	–	–	–	–
O=C(Nc1ccccc1F)N1C[C@H]2[C@@H](c3ccccc31)[C@@H](CO)N2C(=O)c1ccccn1	–	–	–	–	–	–
CC(=O)OCC1=C[C@@H]2OC(=O)C3=CO[C@@H](O[C@@H]4O[C@H](CO)[C@@H](O)[C@H](O)[C@H]4O)[C@H]1[C@@H]32	–	–	–	–	–	·
CC1CCCCN1CC(=O)Nc1ccc(Oc2ccccc2)cc1 (centres undefined)	·	·	·	·	·	–
COc1ccc(-c2[nH]ncc2CN(C)C(C)c2ccon2)cc1F (centres undefined)	–	–	–	–	–	79.8
Cc1noc(C)c1S(=O)(=O)N(C)C[C@H]1Oc2ccc(NS(=O)(=O)c3ccccc3)cc2CC(=O)N([C@H](C)CO)C[C@H]1C	–	–	–	–	–	–
CNC[C@H]1Oc2cc(-c3cncnc3)ccc2S(=O)(=O)N([C@@H](C)CO)C[C@H]1C	·	–	–	–	–	–
O=C(c1cccc(C(F)(F)F)c1)N1CCCC1	·	–	–	·	–	·
COc1ccc(S(=O)(=O)N[C@@H]2CC[C@@H](CC(=O)O)O[C@H]2CO)cc1	–	–	–	–	–	–
